Test results: article PMC12065821 (Scientific Reports, 2025)
Where a SMILES comes first, the peptide text is derived from it. Bridges are numbered along the chain shown (N, C = ends). [ ]: non-standard residue; d: D form. The star is where a group is joined. X1 = CC[C@H](C)CCCCC(=O)*; Dab = NCC[C@H](N)C(=O)O

Experiments:
[1] = Plasma PK of CMS/CMS-E2 and formed colistin/colistin B; assay type: in vivo, rats; settings: rat plasma, LC-MS/MS, NCA, mean ± SD
Method in brief: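 Male Sprague-Dawley rats were dosed once i.p. in saline, and serial jugular-vein blood was taken before and after dosing. Blood was heparinised (1%), spun at 4,982 × g for 10 min at 4 °C, and plasma stored at −70 °C. Plasma (40 µL) went through WCX solid-phase extraction with polymyxin B1 internal standard, then LC-MS/MS. Prodrug was total (acid-hydrolysed) minus free analyte. […] Values are mean ± SD, compared by Wilcoxon rank sum.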

[2] = Kidney PK of CMS/CMS-E2 and formed colistin/colistin B; assay type: in vivo, rats; settings: for Kp: kidney (cortex) / plasma, colistin/colistin B; for AUC0-inf formed colistin/colistin B in kidneys / Tmax formed colistin/colistin B in kidneys / t1/2 formed colistin/colistin B in kidneys / Cmax formed colistin/colistin B in kidneys / AUC0-inf CMS/CMS-E2 in kidneys / Tmax CMS/CMS-E2 in kidneys / t1/2 CMS/CMS-E2 in kidneys / Cmax CMS/CMS-E2 in kidneys: rat kidney cortex, LC-MS/MS; for AUC0-inf formed colistin/colistin B in kidneys / Tmax formed colistin/colistin B in kidneys / t1/2 formed colistin/colistin B in kidneys / AUC0-inf CMS/CMS-E2 in kidneys / Tmax CMS/CMS-E2 in kidneys / t1/2 CMS/CMS-E2 in kidneys: NCA; for Cmax formed colistin/colistin B in kidneys / Cmax CMS/CMS-E2 in kidneys: mean ± SD
Method in brief: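 Male Sprague-Dawley rats (300 ± 15 g) got one i.p. dose in saline. At each sampling time rats were anaesthetised with tiletamine-zolazepam (40 mg/kg) and killed, and the left kidney was frozen at −70 °C. Kidney cortex was homogenised in saline (1:10 m/v, 1% BSA). Samples went through WCX solid-phase extraction with polymyxin B1 internal standard, then LC-MS/MS. Prodrug was calculated as total (after […] sulfuric acid hydrolysis) minus free colistin/colistin B. Parameters came from non-compartmental analysis.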

[3] = PK-TD model, PK component; assay type: in vivo; settings: rats, one-compartment PK-TD model, mean ± SD
Method in brief: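 Plasma prodrug and formed colistin/colistin B concentrations after i.p. dosing were fitted by a compartmental model. The final model used one compartment each for prodrug and formed drug, a conversion rate constant, and linear first-order total clearance from both. Fit was judged by R², AIC, BIC and visual inspection. Estimates are mean ± SD.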

rats [4] = assay: Regression of kidney colistin/colistin B concentrations against CR, BUN, SQS; assay type: in vivo; settings: 95% CI
[5] = rats; CMS and formed colistin; cited from earlier work
patients = settings: plasma colistin; cited from earlier work
[6] = cited from earlier work
rats [7] = assay: Kidney injury biomarkers: plasma CR and BUN; assay type: in vivo; settings: rat plasma, mean ± SD
Method in brief: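 Rats (male Sprague-Dawley) received one i.p. injection in saline, with a saline control group. Plasma came from serial heparinised jugular-vein samples, plus blood taken at sacrifice in a second cohort. Creatinine and blood urea nitrogen were measured on an automatic biochemical analyser. Peak levels and times to peak were taken from the time profiles and given as mean ± SD.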

rats [8] = assay: Renal histological examination; assay type: in vivo; settings: rat kidney; for maximal SQS: mean ± SD, SD
rats [9] = assay: PK-TD model, TD component; assay type: in vivo; settings: i.p., mean ± SD
Method in brief: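 Plasma creatinine and BUN time courses were linked to plasma colistin/colistin B through an indirect hypothetical effect compartment. K_e is the rate constant from the central to the effect compartment. The effect was linear: E = E₀ + S·C_e, with E₀ the pre-dose baseline. T_lag was calculated as 1/K_e. Fit was judged by R², AIC, BIC and visual inspection. Parameters are mean ± SD.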

rats [10] = assay: Maximal tolerability dose; assay type: in vivo; settings: intraperitoneal
[11] = single i.p. CMS or CMS-E2 20 mg/kg CBA
[12] = single i.p. CMS or CMS-E2 20 mg/kg CBA, SD
[13] = rats, single i.p. CMS or CMS-E2 20 mg/kg CBA
[14] = single i.p. CMS-E2 40 mg/kg CBA

CC[C@H](C)CCCCC(=O)N[C@@H](CCN)C(=O)N[C@H](C(=O)N[C@@H](CCN)C(=O)N[C@H]1CCNC(=O)[C@H]([C@@H](C)O)NC(=O)[C@H](CCN)NC(=O)[C@H](CCN)NC(=O)[C@H](CC(C)C)NC(=O)[C@@H](CC(C)C)NC(=O)[C@H](CCN)NC1=O)[C@@H](C)O [colistin, Colistin] (X1-[Dab]T[Dab][Dab][Dab][dL]L[Dab][Dab]T; lactam 4-C)
AUC0-inf formed colistin/colistin B in plasma ([1]; single i.p. CMS 10 mg/kg CBA): 2050 ± 371 ng·h/mL | Cmax formed colistin/colistin B in plasma ([1]; single i.p. CMS 10 mg/kg CBA): 764 ± 123 ng/mL | Tmax formed colistin/colistin B in plasma ([1]; single i.p. CMS 10 mg/kg CBA): 2.00 ± 0.00 h | t1/2 formed colistin/colistin B in plasma ([1]; single i.p. CMS 10 mg/kg CBA): 0.74 ± 0.0768 h | AUC0-inf formed colistin/colistin B in plasma [1, 11]: 23100 ± 7460 ng·h/mL | Cmax formed colistin/colistin B in plasma [1, 11]: 3990 ± 1520 ng/mL | Tmax formed colistin/colistin B in plasma [1, 11]: 3.55 ± 0.891 h | t1/2 formed colistin/colistin B in plasma [1, 11]: 1.88 ± 0.672 h | Kp ([2]; male, Sprague-Dawley, rat, ip, 10 mg/kg CBA, Kidney/plasma ratio of AUC0-inf, rats, single i.p. CMS 10 mg/kg CBA): 31.6 | Kp ([2]; male, Sprague-Dawley, rat, ip, 10 mg/kg CBA, Kidney/plasma ratio of Cmax, rats, single i.p. CMS 10 mg/kg CBA): 13.7 | Kp ([2]; male, Sprague-Dawley, rat, ip, 20 mg/kg CBA, Kidney/plasma ratio of AUC0-inf, rats, single i.p. CMS or CMS-E2 20 mg/kg CBA): 26.1 | tissue level at time at 8 h ([2]; male, Sprague-Dawley, rat, kidney cortex, ip, 10 mg/kg CBA, SD): 3550 ± 594 ng/g | tissue level at time at 24 h ([2]; male, Sprague-Dawley, rat, kidney cortex, ip, 20 mg/kg CBA, SD): 5970 ± 1850 ng/g | AUC0-inf formed colistin/colistin B in kidneys ([2]; single i.p. CMS 10 mg/kg CBA): 64.7 µg·h/g | Tmax formed colistin/colistin B in kidneys ([2]; single i.p. CMS 10 mg/kg CBA): 2 h | t1/2 formed colistin/colistin B in kidneys ([2]; single i.p. CMS 10 mg/kg CBA): 1.21 h | Cmax formed colistin/colistin B in kidneys ([2]; single i.p. CMS 10 mg/kg CBA, SD): 10.4 ± 3.13 µg/g | AUC0-inf formed colistin/colistin B in kidneys ([2]; single i.p. CMS 20 mg/kg CBA): 603 µg·h/g | t1/2 formed colistin/colistin B in kidneys ([2]; single i.p. CMS 20 mg/kg CBA): 6.23 h | Tmax formed colistin/colistin B in kidneys [2, 11]: 6 h | Cmax formed colistin/colistin B in kidneys [2, 12]: 53.6 ± 11.0 µg/g | Kidney/plasma ratio of Cmax, colistin/colistin B [2, 13]: 12.7 | CLcolistin/colistin B (total body clearance) ([3]; single i.p. CMS 10 mg/kg CBA): 2.57 ± 0.420 mL/min/kg | regression coefficient between kidney concentration and SQS (rats [4]; ordered logistic regression): 0.10 | regression coefficient between kidney concentration and contemporaneous BUN (rats [4]; simple linear regression): 0.27 | regression coefficient between kidney concentration and contemporaneous CR (rats [4]; simple linear regression): 0.74 | t1/2 in prior reports [5]: 0.533 to 1.8 h | steady-state trough concentration associated with increased nephrotoxicity (patients): > 2.2 mg/L | fraction undergoing glomerular filtration into the tubular lumen [6]: 18%

Colistin B methanesulphonate [CMS-E2]
AUC0-inf CMS/CMS-E2 in plasma [1, 11]: 37200 ± 10500 ng·h/mL | CL/F CMS/CMS-E2 [1, 11]: 9.90 ± 3.34 mL/min/kg | Cmax CMS/CMS-E2 in plasma [1, 11]: 19100 ± 4500 ng/mL | Tmax CMS/CMS-E2 in plasma [1, 11]: 0.500 ± 0.00 h | Vd/F CMS/CMS-E2 [1, 11]: 0.464 ± 0.108 L/kg | t1/2 CMS/CMS-E2 in plasma [1, 11]: 0.573 ± 0.16 h | AUC0-inf CMS/CMS-E2 in plasma [1, 14]: 226000 ± 125000 ng·h/mL | CL/F CMS/CMS-E2 [1, 14]: 4.18 ± 2.56 mL/min/kg | Cmax CMS/CMS-E2 in plasma [1, 14]: 50900 ± 23500 ng/mL | Tmax CMS/CMS-E2 in plasma [1, 14]: 1.75 ± 0.433 h | Vd/F CMS/CMS-E2 [1, 14]: 0.497 ± 0.278 L/kg | t1/2 CMS/CMS-E2 in plasma [1, 14]: 1.57 ± 0.522 h | AUC0-inf CMS/CMS-E2 in kidneys [2, 11]: 289 µg·h/g | Tmax CMS/CMS-E2 in kidneys [2, 11]: 2 h | t1/2 CMS/CMS-E2 in kidneys [2, 11]: 0.56 h | Cmax CMS/CMS-E2 in kidneys [2, 12]: 105 ± 25.3 µg/g | AUC0-inf CMS/CMS-E2 in kidneys [2, 14]: 2496 µg·h/g | Tmax CMS/CMS-E2 in kidneys [2, 14]: 4 h | t1/2 CMS/CMS-E2 in kidneys [2, 14]: 2.02 h | Cmax CMS/CMS-E2 in kidneys ([2]; single i.p. CMS-E2 40 mg/kg CBA, SD): 379 ± 85.5 µg/g | Kidney/plasma ratio of Cmax, CMS/CMS-E2 [2, 13]: 5.50 | Kidney/plasma ratio of Cmax, CMS/CMS-E2 ([2]; rats, single i.p. CMS-E2 40 mg/kg CBA): 7.44 | peak BUN level (rats [7]; [11]): 12.4 ± 5.21 mmol/L | peak CR level (rats [7]; [11]): 33.4 ± 3.44 µmol/L | time of peak BUN (rats [7]; [11]): 6.00 ± 0.00 h | time of peak CR level (rats [7]; [11]): 4.67 ± 1.89 h | peak BUN level (rats [7]; [14]): 23.0 ± 5.59 mmol/L | peak CR level (rats [7]; [14]): 104 ± 40.4 µmol/L | time of peak BUN (rats [7]; [14]): 11.1 ± 3.00 h | time of peak CR level (rats [7]; [14]): 8.86 ± 3.18 h | histological lesions during the first 2 h (rats [8]; PAS stain, single i.p. CMS or CMS-E2 20 mg/kg CBA): No obvious histological lesion | maximal SQS (rats [8]; [11]): 0.667 ± 0.577 | histological damage at time points other than 4 h (rats [8]; single i.p. CMS-E2 20 mg/kg CBA): no obvious damage was observed | recovery of histological damage at 24 h (rats [8]; [14]): all damage was completely recovered | maximal SQS (rats [8]; [14]): 2.33 ± 1.16 | CLCMS/CMS-E2 (total body clearance) [3, 14]: 3.20 ± 1.74 mL/min/kg | Ka CMS/CMS-E2 (absorption rate) [3, 14]: 0.673 ± 0.208 h⁻¹ | V (volume of distribution) [3, 14]: 0.291 ± 0.105 L/kg | S (slope between colistin/colistin B concentration in effect compartment and CR) (rats [9]; E = E0 + S·Ce): 13.0 ± 3.52 mmol/g | Ke (rate from colistin/colistin B central compartment to effect compartment), BUN (rats [9]; indirect link PK-TD model, effect = BUN): 0.182 ± 0.164 h⁻¹ | Ke (rate from colistin/colistin B central compartment to effect compartment), CR (rats [9]; indirect link PK-TD model, effect = plasma CR): 0.814 ± 0.524 h⁻¹ | Tlag (lag time), BUN (rats [9]; reciprocal of Ke, effect = BUN): 11.9 ± 9.46 h | Tlag (lag time), CR (rats [9]; reciprocal of Ke, effect = plasma CR): 1.83 ± 1.05 h | maximal tolerability dose (rats [10]): 40 mg/kg CBA
